Drawing on ChEMBL document CHEMBL1275592, “AmpN-AmpG operon is essential for expression of L1 and L2 beta-lactamases in Stenotrophomonas maltophilia” (2010), this text covers MIC for three compounds.

≈ marks a conversion by molar mass, not a printed value.

Common to all, as to type: functional
In experiment [1] the test system is Stenotrophomonas maltophilia. In words: Antimicrobial activity against Stenotrophomonas maltophilia KJG harboring ampG with xylE-Gmomega cassette insertion by agar dilution method. In short, it runs like this: (§1)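 MICs were determined in triplicate by standard 2-fold serial agar dilution, following CLSI guidelines.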
Experiment [2] deals with Stenotrophomonas maltophilia. Kind of experiment: Antimicrobial activity against Stenotrophomonas maltophilia KJN2 harboring ampN with xylE-Gmomega cassette insertion by agar dilution method. In short, it runs like this:
as §1

Experiment [3] relates to Stenotrophomonas maltophilia. In words: Antimicrobial activity against Stenotrophomonas maltophilia KJN2 harboring pRK-G plasmid and ampN with xylE-Gmomega cassette insertion by agar dilution method. In short, it runs like this: as §1
Experiment [4] relates to Stenotrophomonas maltophilia. In words: Antimicrobial activity against Stenotrophomonas maltophilia KJN1 harboring ampN with xylE-Gmomega cassette insertion by agar dilution method. In short, it runs like this: as §1
Experiment [5] deals with Stenotrophomonas maltophilia. Kind of experiment: Antimicrobial activity against Stenotrophomonas maltophilia KJN2 harboring pRK-EcG plasmid and ampN with xylE-Gmomega cassette insertion by agar dilution method. In outline: as §1
Experiment [6] has as its system Stenotrophomonas maltophilia. In words: Antimicrobial activity against Stenotrophomonas maltophilia KJN2 harboring pRK415 plasmid and ampN with xylE-Gmomega cassette insertion by agar dilution method. In short, it runs like this: as §1
Experiment [7] concerns Stenotrophomonas maltophilia. In words: Antimicrobial activity against ampN deficient Stenotrophomonas maltophilia KJ by agar dilution method. In short, it runs like this: as §1
Experiment [8] has as its system Stenotrophomonas maltophilia. In words: Antimicrobial activity against Stenotrophomonas maltophilia KJ harboring pRK415 plasmid by agar dilution method. In outline: as §1
The subject of experiment [9] is Stenotrophomonas maltophilia. In words: Antimicrobial activity against ampN deficient Stenotrophomonas maltophilia KJ harboring ampG with xylE-Gmomega cassette insertion by agar dilution method. In outline: as §1
Experiment [10] concerns Stenotrophomonas maltophilia. Kind of experiment: Antimicrobial activity against Stenotrophomonas maltophilia KJ by agar dilution method. In short, it runs like this:
as §1

Experiment [11] deals with Stenotrophomonas maltophilia. Kind of experiment: Antimicrobial activity against Stenotrophomonas maltophilia KJ harboring pRK-NG plasmid by agar dilution method. In short, it runs like this:
as §1

Experiment [12] concerns Stenotrophomonas maltophilia. In words: Antimicrobial activity against Stenotrophomonas maltophilia KJN2 harboring pRK-NG plasmid and ampN with xylE-Gmomega cassette insertion by agar dilution method. In outline: as §1

Take `C[C@H]1[C@H](NC(=O)/C(=N\OC(C)(C)C(=O)O)c2csc(N)n2)C(=O)N1S(=O)(=O)O` [AZTREONAM]: the MIC in experiment [1] is 16 µg/mL (≈ 36.7 µM); in experiment [2], 16 µg/mL (≈ 36.7 µM); in experiment [3], 32 µg/mL (≈ 73.5 µM); in experiment [4], 32 µg/mL (≈ 73.5 µM); in [5], greater than 1020 µg/mL; in [6] it was 16 µg/mL (≈ 36.7 µM). Besides, the MIC was 32 µg/mL (≈ 73.5 µM) in experiment [7]; greater than 1020 µg/mL in [8]; 16 µg/mL (≈ 36.7 µM) in experiment [9]; greater than 1020 µg/mL in experiment [10]; greater than 1020 µg/mL in experiment [11]; greater than 1020 µg/mL in [12].
For the compound `CC1(C)S[C@@H]2[C@H](NC(=O)C(C(=O)O)c3ccccc3)C(=O)N2[C@H]1C(=O)O` (stereo partly specified) [CARBENICILLIN], the minimum inhibitory concentration (MIC) in experiment [1] stood at 2 µg/mL (≈ 5.29 µM); in experiment [2] it was 2 µg/mL (≈ 5.29 µM); in [3], 4 µg/mL (≈ 10.6 µM); in experiment [4], 8 µg/mL (≈ 21.1 µM); in experiment [5], 512 µg/mL (≈ 1350 µM); in [6], 4 µg/mL (≈ 10.6 µM). In addition, the MIC in experiment [7] stood at 4 µg/mL (≈ 10.6 µM); in experiment [8], 1020 µg/mL (≈ 2710 µM); in [9], 2 µg/mL (≈ 5.29 µM); in [10] it was 1020 µg/mL (≈ 2710 µM); in experiment [11], 1020 µg/mL (≈ 2710 µM); in experiment [12], 1020 µg/mL (≈ 2710 µM).
As for `CO[C@@]1(NC(=O)Cc2cccs2)C(=O)N2C(C(=O)O)=C(COC(N)=O)CS[C@@H]21` [CEFOXITIN], the MIC was 32 µg/mL (≈ 74.9 µM) in [1]; 32 µg/mL (≈ 74.9 µM) in experiment [2]; 64 µg/mL (≈ 150 µM) in experiment [3]; 32 µg/mL (≈ 74.9 µM) in experiment [4]; 1020 µg/mL (≈ 2400 µM) in experiment [5]; 32 µg/mL (≈ 74.9 µM) in experiment [6]. Besides, the minimal inhibitory concentration (MIC) in experiment [7] amounted to 32 µg/mL (≈ 74.9 µM); in [8], 1020 µg/mL (≈ 2400 µM); in experiment [9], 32 µg/mL (≈ 74.9 µM); in experiment [10] it was 1020 µg/mL (≈ 2400 µM); in [11], 1020 µg/mL (≈ 2400 µM); in [12], 1020 µg/mL (≈ 2400 µM).
